# Laboratory results reported in ChEMBL document CHEMBL1649062, “Integration of lead optimization with crystallography for a membrane-bound ion channel target: discovery of a new class of AMPA receptor positive allosteric modulators” (J Med Chem, 2011).
# Experiments:
# Cytochrome P450 2C9 = Cytochrome P450 2C9 (Homo sapiens, UniProt P11712); experiment: Inhibition of human CYP2C9 by fluorescence assay; format: ADME
# Summary of the method: (§1)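 Recombinant human CYP bactosomes (0.1 mg/mL) in 50 mM potassium phosphate pH 7.4, preincubated 10 min at 37 °C with test compound (0.1-10 μM, 7 concentrations) and fluorogenic substrate. Substrates: ethoxyresorufin 0.5 μM (1A2), FCA 50 μM (2C9), BMC 10 μM (2C19), MMC 10 μM (2D6), DEF 1 μM or 7-BQ 25 μM (3A4). Reaction started with NADPH regenerating system; metabolite formation read over 10 min. IC50 from percent of control rate; miconazole control; triplicate.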
# Glutamate receptor 2 [1] = target: T1, Glutamate receptor 2 (Homo sapiens, UniProt P42262); experiment: Allosteric modulation of human recombinant GluA2 receptor flip isoform expressed in HEK293 cells assessed as potentiation of glutamate-induced calcium influx by Fluo-4/FLIPR method relative to cyclothiazide; format: cell-based
# T1 sequence (P42262 whole entry, canonical isoform): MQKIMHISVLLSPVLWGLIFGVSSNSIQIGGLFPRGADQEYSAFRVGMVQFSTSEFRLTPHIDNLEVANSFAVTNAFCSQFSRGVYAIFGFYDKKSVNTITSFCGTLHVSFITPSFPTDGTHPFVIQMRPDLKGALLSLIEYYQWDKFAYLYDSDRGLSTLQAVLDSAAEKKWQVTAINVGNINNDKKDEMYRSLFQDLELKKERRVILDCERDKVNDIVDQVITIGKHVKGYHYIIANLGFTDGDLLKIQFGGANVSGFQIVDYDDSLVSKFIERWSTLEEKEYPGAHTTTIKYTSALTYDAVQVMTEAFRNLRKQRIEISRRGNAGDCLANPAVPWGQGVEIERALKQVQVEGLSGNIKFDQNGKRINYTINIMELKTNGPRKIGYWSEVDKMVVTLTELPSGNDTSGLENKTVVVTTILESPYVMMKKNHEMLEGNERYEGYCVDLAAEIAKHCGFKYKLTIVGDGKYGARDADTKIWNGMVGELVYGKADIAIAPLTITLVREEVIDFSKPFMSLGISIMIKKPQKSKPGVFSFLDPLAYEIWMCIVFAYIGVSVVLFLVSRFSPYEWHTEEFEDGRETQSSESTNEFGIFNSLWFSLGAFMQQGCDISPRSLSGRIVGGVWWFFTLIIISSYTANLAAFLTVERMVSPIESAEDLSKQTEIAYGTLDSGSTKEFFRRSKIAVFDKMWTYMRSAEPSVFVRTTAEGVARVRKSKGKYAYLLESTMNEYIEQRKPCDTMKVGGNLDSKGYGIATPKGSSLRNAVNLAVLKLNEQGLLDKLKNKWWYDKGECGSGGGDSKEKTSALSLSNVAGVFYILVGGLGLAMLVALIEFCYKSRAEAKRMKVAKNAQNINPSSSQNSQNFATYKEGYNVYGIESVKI
# Summary of the method: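 Stable GluA2 flip (unedited) cells seeded to confluence 2-3 days before assay; washed in HEPES buffer (145 NaCl, 5 KCl, 2 CaCl2, 1 MgCl2, 5.5 glucose, pH 7.3), loaded with 2 μM Fluo4-AM 60 min at room temperature. FLIPR dual addition: compound 5 min before 100 μM glutamate; fluorescence rise expressed against maximal cyclothiazide response, fitted pEC50 and Asym max; n ≥ 3.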
# [2] = Distribution coefficient, log D of the compound; format: physicochemical; details: octanol/water
# Glutamate receptor 2 [3] = target: T1, Glutamate receptor 2; experiment: Allosteric modulation of human recombinant GluA2 receptor flip isoform expressed in HEK293 cells assessed as potentiation of glutamate-induced calcium influx by Fluo-4/FLIPR method; format: cell-based
# Summary of the method: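 Stable GluA2 flip (unedited) cell line grown in DMEM/F12 with 10% FBS and seeded to confluence 2-3 days before use. Cells washed in HEPES buffer (pH 7.3) and loaded with 2 μM Fluo-4 AM for 60 min at room temperature. On FLIPR, compound was added 5 min before 100 μM glutamate. pEC50 and asymptotic maximum are relative to the maximal response to cyclothiazide, n ≥ 3.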
# [4] = Kinetic solubility of the compound in phosphate buffered saline of pH 7.4; format: physicochemical
# Summary of the method: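 Kinetic solubility: 10 mM DMSO stock, 5 μL diluted to 100 μL with pH 7.4 phosphate-buffered saline, equilibrated 1 h at room temperature, filtered, filtrate quantified by calibrated flow-injection chemiluminescent nitrogen detection.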
# [5] = Apparent permeability of the compound; format: ADME; details: not told
# Summary of the method: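 Artificial membrane permeability: donor holds 10 mM sample in pH 7.05 phosphate buffer with 0.5% hydroxypropylcyclodextrin. Membrane is 1.8% phosphatidylcholine and 1% cholesterol in decane. Donor and acceptor concentrations measured by LCMS after 3 h at room temperature; permeability expressed in nm/s.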
# [6] = Cmax in rat at 3 mg/kg, po; format: ADME, organism-based; set-up: dose 3 mg/kg, route oral; details: in vivo
# [7] = AUC ( 0 to t) in rat at 3 mg/kg, po; format: ADME, organism-based, Plasma; set-up: dose 3 mg/kg, route oral; details: plasma
# [8] = Inhibition of human CYP450 by fluorescence assay; format: ADME
# Summary of the method: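 Recombinant human CYP1A2, 2C9, 2C19, 2D6 and 3A4 bactosomes (0.1 mg/mL protein) preincubated 10 min at 37 °C in 50 mM potassium phosphate pH 7.4 with test compound (0.1–10 μM, methanol 3–4.5% final) and fluorogenic probe: ethoxyresorufin 0.5 μM (1A2), FCA 50 μM (2C9), BMC 10 μM (2C19), MMC 10 μM (2D6), DEF 1 μM or 7-BQ 25 μM (3A4). NADPH-regenerating system added; fluorescent metabolite read 10 min; rate as % control; IC50 fitted; triplicate.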
# [9] = Clearance in rat at 3 mg/kg, po; format: ADME, organism-based; set-up: dose 3 mg/kg, route oral; details: in vivo
# Summary of the method: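 Rats dosed orally at 3 mg/kg; blood sampled via the hepatic portal vein and heart. Estimated clearance derived from in vivo hepatic extraction, taking rat liver blood flow as 85 (mL/min)/kg.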
# in vivo = details: rat, po, 3 mg/kg
# [10] = Plasma protein binding in rat at 3 mg/kg, po; format: ADME, organism-based; set-up: dose 3 mg/kg, route oral; details: read-out: PPB (converted)
# Brain = experiment: Brain tissue binding in rat at 3 mg/kg, po; format: ADME, organism-based; set-up: dose 3 mg/kg, route oral; details: in vivo
# Cytochrome P450 1A2 = target: T2, Cytochrome P450 1A2 (Homo sapiens, UniProt P05177); experiment: Inhibition of human CYP1A2 by fluorescence assay; format: ADME; summary of the method: as §1
# T2 sequence (P05177 whole entry): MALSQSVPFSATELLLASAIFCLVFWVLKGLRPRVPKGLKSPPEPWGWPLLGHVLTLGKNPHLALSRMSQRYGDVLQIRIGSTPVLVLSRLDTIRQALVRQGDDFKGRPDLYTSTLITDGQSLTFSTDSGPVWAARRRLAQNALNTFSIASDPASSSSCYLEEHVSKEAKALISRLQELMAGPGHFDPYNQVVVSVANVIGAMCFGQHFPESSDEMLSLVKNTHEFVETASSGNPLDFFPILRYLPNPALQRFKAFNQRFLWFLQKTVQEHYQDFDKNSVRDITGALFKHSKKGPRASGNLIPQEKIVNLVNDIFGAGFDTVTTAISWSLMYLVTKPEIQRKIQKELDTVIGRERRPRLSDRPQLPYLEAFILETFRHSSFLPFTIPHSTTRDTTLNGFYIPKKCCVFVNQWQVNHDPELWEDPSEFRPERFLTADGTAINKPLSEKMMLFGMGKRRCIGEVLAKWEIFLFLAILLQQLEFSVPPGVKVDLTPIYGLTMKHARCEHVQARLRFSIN
# Cytochrome P450 2C19 = Cytochrome P450 2C19 (Homo sapiens, UniProt P33261); experiment: Inhibition of human CYP2C19 by fluorescence assay; format: ADME; summary of the method: as §1
# Chain of Cytochrome P450 2C19 (P33261 whole entry): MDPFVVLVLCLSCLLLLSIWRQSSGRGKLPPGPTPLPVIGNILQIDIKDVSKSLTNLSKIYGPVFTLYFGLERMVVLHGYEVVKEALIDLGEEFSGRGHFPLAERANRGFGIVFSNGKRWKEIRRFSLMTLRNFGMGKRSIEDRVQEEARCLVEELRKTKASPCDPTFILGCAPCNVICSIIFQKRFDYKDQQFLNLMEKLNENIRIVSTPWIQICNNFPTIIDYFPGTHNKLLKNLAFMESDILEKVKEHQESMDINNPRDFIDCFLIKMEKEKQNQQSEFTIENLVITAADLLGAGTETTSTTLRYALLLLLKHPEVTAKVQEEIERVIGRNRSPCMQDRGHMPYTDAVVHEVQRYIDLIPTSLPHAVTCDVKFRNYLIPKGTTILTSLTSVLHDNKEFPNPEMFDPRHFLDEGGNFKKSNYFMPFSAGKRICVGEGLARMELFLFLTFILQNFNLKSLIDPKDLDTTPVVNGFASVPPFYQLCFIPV
# Cytochrome P450 3A4 = Cytochrome P450 3A4 (Homo sapiens, UniProt P08684); experiment: Inhibition of human CYP3A4 by fluorescence assay; format: ADME; summary of the method: as §1
# Chain of Cytochrome P450 3A4 (P08684 whole entry): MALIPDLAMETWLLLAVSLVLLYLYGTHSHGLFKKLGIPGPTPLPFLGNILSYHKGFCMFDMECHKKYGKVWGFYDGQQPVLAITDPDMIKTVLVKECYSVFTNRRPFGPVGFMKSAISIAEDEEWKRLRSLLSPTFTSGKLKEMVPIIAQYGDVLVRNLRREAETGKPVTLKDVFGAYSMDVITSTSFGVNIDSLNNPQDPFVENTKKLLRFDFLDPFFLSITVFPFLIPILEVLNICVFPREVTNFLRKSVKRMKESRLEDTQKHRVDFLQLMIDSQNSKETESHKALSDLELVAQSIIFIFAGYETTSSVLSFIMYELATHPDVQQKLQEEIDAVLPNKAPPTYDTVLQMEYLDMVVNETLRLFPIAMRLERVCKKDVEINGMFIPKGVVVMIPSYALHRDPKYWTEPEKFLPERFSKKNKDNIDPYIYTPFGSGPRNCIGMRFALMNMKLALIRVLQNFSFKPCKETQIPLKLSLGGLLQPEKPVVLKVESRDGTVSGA
# [11] = AUC (0 to t) in rat blood at 3 mg/kg, po; format: ADME, organism-based; set-up: dose 3 mg/kg, route oral; details: whole blood
# Cytochrome P450 2D6 = Cytochrome P450 2D6 (Homo sapiens, UniProt P10635); experiment: Inhibition of human CYP2D6 by fluorescence assay; format: ADME; summary of the method: as §1
# Chain of Cytochrome P450 2D6 (P10635 whole entry): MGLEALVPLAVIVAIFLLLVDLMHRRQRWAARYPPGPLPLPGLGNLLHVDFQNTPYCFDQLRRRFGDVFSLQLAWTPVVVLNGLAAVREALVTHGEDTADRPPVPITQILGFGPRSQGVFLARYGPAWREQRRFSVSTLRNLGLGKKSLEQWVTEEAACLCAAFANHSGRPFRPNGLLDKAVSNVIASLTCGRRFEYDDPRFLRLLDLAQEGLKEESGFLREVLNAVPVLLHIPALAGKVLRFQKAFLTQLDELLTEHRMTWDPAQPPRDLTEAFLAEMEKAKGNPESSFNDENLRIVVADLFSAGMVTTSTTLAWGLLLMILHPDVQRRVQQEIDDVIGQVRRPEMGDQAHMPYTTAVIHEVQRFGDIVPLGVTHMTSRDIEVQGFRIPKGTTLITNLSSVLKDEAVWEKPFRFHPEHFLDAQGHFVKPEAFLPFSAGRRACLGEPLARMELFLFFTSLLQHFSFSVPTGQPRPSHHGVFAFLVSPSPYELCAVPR
# [12] = Cmax in rat blood at 3 mg/kg, po; format: ADME, organism-based; set-up: dose 3 mg/kg, route oral; details: whole blood
# [13] = Distribution coefficient, log D of the compound at pH 7.4; format: physicochemical; details: octanol/water
# Chain of Cytochrome P450 2C9 (P11712 whole entry): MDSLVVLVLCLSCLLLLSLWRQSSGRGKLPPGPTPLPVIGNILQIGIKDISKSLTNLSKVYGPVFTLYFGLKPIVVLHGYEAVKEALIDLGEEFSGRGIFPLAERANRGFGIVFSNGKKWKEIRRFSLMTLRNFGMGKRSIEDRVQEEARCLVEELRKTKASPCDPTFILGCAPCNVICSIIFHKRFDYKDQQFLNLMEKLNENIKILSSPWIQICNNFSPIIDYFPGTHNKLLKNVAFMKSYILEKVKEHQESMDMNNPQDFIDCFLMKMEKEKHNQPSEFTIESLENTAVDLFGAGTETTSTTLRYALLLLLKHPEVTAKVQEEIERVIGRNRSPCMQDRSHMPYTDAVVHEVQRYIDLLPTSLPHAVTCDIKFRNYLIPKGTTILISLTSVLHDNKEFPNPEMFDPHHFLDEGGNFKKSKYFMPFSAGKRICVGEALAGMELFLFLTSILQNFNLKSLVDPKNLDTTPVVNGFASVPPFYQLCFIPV
IC50 (Cytochrome P450 2C9) [µM],Activity (Glutamate receptor 2 [1]) [%],logD [2],EC50 (Glutamate receptor 2 [3]) [µM],solubility kinetic [4] [µg/mL],IC50 (Cytochrome P450 1A2) [µM],Structure (SMILES),also measured
2,63,3.1,20,5,–,CN(C)S(=O)(=O)c1ccc(-n2nc(C(F)(F)F)c3c2CCCC3)cc1,–
–,79,2.8,10,11,–,CC(C)S(=O)(=O)NCc1ccc(-n2nc(C(F)(F)F)c3c2CCCC3)cc1,IC50 [8]: > 10 µM
–,112,3.2,10,12,–,O=S(=O)(NCc1ccc(-n2nc(C(F)(F)F)c3c2CCCC3)cc1)C1CC1,IC50 [8]: > 10 µM
1,81,2.3,25.1,59,6,CC(C(=O)N1CCCC1)c1ccc(-n2nc(C(F)(F)F)c3c2CCCC3)cc1 (configuration not stated),–
4,94,3.4,20,124,–,O=C(N1CCCC1)C(F)(F)c1ccc(-n2nc(C(F)(F)F)c3c2CCCC3)cc1,–
7,107,2.3,2,118,–,CN(C)C(=O)Cc1ccc(-n2nc(C(F)(F)F)c3c2CCCC3)cc1,Cmax [6]: 260 ng/mL; AUC(0-t) [7]: 262 ng·h/mL; CL/F [9]: 47 mL/min/kg; Kp (in vivo; brain and blood): 2.8; fraction unbound [10]: 0.022; Brain tissue binding (% bound) (Brain): 98.8%
3,82,3.3,3.16,77,–,O=C(Cc1ccc(-n2nc(C(F)(F)F)c3c2CCCC3)cc1)N1CCCC1,Cmax [6]: 95 ng/mL; AUC(0-t) [7]: 166 ng·h/mL; CL/F [9]: 55 mL/min/kg; Kp (in vivo; brain and blood): 0.9; fraction unbound [10]: 0.004; Brain tissue binding (% bound) (Brain): 98.1%
6,86,3.2,15.8,65,–,CCCCN(C)C(=O)c1ccc(-n2nc(C(F)(F)F)c3c2CCCC3)cc1,IC50 (Cytochrome P450 2D6): 8 µM

# The next lines start with the molecule.
Structure (SMILES),IC50 (Cytochrome P450 2C9) [µM],Activity (Glutamate receptor 2 [1]) [%],logD [2],EC50 (Glutamate receptor 2 [3]) [µM],solubility kinetic [4] [µg/mL],IC50 (Cytochrome P450 1A2) [µM],also measured
O=S1(=O)CCCN1Cc1ccc(-n2nc(C(F)(F)F)c3c2CCCC3)cc1,–,118,3.3,10,12,–,Papp [5]: 40 ×10⁻⁶ cm/s; Cmax [6]: 136 ng/mL; AUC(0-t) [7]: 364 ng·h/mL; IC50 [8]: > 10 µM; CL/F [9]: 41 mL/min/kg; Kp (in vivo; brain and blood): 2.5; fraction unbound [10]: 0.032; Brain tissue binding (% bound) (Brain): 99.5%
CCC(=O)NCc1ccc(-n2nc(C(F)(F)F)c3c2CCCC3)cc1,8,98,3.6,2.51,62,3.5,–
O=C(Cc1ccc(-n2nc(C(F)(F)F)c3c2CCCC3)cc1F)N1CCCC1,7,79,3.7,1.26,41,–,Cmax [6]: 111 ng/mL; AUC(0-t) [7]: 248 ng·h/mL; CL/F [9]: 55 mL/min/kg; Kp (in vivo; brain and blood): 0.3; fraction unbound [10]: 0.002; Brain tissue binding (% bound) (Brain): 99.4%
O=C1CCCN1Cc1ccc(-n2nc(C(F)(F)F)c3c2CCCC3)cc1,5,132,2.4,1,110,1,Cmax [6]: 121 ng/mL; AUC(0-t) [7]: 231 ng·h/mL; CL/F [9]: 54 mL/min/kg; Kp (in vivo; brain): 1.4; fraction unbound [10]: 0.016; Brain tissue binding (% bound) (Brain): 99.4%
O=C(N1CCCC1)C1(c2ccc(-n3nc(C(F)(F)F)c4c3CCCC4)cc2)CC1,0.3,37,3.8,31.6,31,–,IC50 (Cytochrome P450 2C19): 7 µM; IC50 (Cytochrome P450 3A4): 6 µM
O=C(C(F)c1ccc(-n2nc(C(F)(F)F)c3c2CCCC3)cc1)N1CCCC1 (configuration not stated),–,98,3.4,31.6,124,–,IC50 [8]: > 10 µM
O=C1CCCN1Cc1ccc(-n2nc(C(F)(F)F)c3c2COCC3)cc1,> 10,116,–,5.01,123,> 10,AUC(0-t) [11]: 824 ng·h/mL; Papp [5]: 44 ×10⁻⁶ cm/s; IC50 (Cytochrome P450 2C19): > 10 µM; IC50 (Cytochrome P450 2D6): > 10 µM; Cmax [12]: 331 ng/mL; fraction unbound [10]: 0.057; IC50 (Cytochrome P450 3A4): > 10 µM; Brain tissue binding (% bound) (Brain): 94.9%; logD [13]: 2.6
O=C(Cc1ccc(-n2nc(C(F)(F)F)c3c2CCCC3)cc1)NC1CCCC1,0.2,100,–,63.1,–,–,IC50 (Cytochrome P450 2D6): 8 µM; IC50 (Cytochrome P450 3A4): 0.7 µM
CC(=O)N(C)Cc1ccc(-n2nc(C(F)(F)F)c3c2CCCC3)cc1,–,94,1.3,2,–,–,–
CC(=O)Cc1ccc(-n2nc(C(F)(F)F)c3c2CCCC3)cc1,≤ 1,111,3,3.98,44,≤ 1,IC50 (Cytochrome P450 2C19): 2 µM; IC50 (Cytochrome P450 2D6): ≤ 1 µM; IC50 [8]: ≤ 1 µM; IC50 (Cytochrome P450 3A4): ≤ 1 µM
O=C1CCCN1Cc1ccc(-n2nc(C(F)(F)F)c3c2CCCC3)cc1F,9,112,3.3,1,88,2,Papp [5]: 42 ×10⁻⁶ cm/s; Cmax [6]: 167 ng/mL; AUC(0-t) [7]: 331 ng·h/mL; CL/F [9]: 47 mL/min/kg; Kp (in vivo; brain): 1.3; fraction unbound [10]: 0.011
CN(CCc1ccccc1)C(=O)c1ccc(-n2nc(C(F)(F)F)c3c2CCCC3)cc1,1,84,3,39.8,57,–,IC50 (Cytochrome P450 2C19): 3 µM
CC(=O)NCc1ccc(-n2nc(C(F)(F)F)c3c2CCCC3)cc1,–,79,–,1.26,47,–,IC50 [8]: > 10 µM
O=C(c1ccc(-n2nc(C(F)(F)F)c3c2CCCC3)cc1)N1CCCCC1,–,100,1.6,> 100,16,–,–
CS(=O)(=O)c1ccc(-n2nc(C(F)(F)F)c3c2CCCC3)cc1,–,83,3.4,31.6,13,4,IC50 (Cytochrome P450 2D6): 6 µM
CN(Cc1ccc(-n2nc(C(F)(F)F)c3c2CCCC3)cc1)S(C)(=O)=O,–,102,3.3,20,15,–,IC50 [8]: > 10 µM
CC(=O)c1ccc(-n2nc(C(F)(F)F)c3c2CCCC3)cc1,4,94,3,31.6,13,0.1,–
